In brackets after ≈: the same amount, converted by molar mass.
Tests used:
[1] = Antitubercular activity against Mycobacterium tuberculosis H37Ra ATCC 25177 dormant stage infected in human THP1 cells measured on day 12 by nitrate reductase assay; type: functional, THP-1; conditions: ATCC 25177, 288 h
[2] = Antitubercular activity against Mycobacterium tuberculosis H37Ra ATCC 25177 active stage infected in human THP1 cells measured on day 8 by nitrate reductase assay; type: functional, THP-1; conditions: ATCC 25177, 192 h
[3] = Antitubercular activity against Mycobacterium tuberculosis H37Ra ATCC 25177 active stage measured on day 8 by XTT reduction menadione based two-fold dilution assay; type: functional; conditions: ATCC 25177, 192 h
Procedure, shortened: (§1)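 M. tuberculosis H37Ra ATCC 25177 was exposed to 0.7–100 μg/mL in two-fold steps (0.7, 1.5, 3.1 … 100). Active stage was read after 8 days and dormant stage after 12 days of incubation. Inhibition was read by XTT reduction menadione assay (XRMA), absorbance 470 nm. MIC90 is the concentration giving ≥90% inhibition (µg/mL).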

[4] = Antitubercular activity against Mycobacterium tuberculosis H37Ra ATCC 25177 dormant stage measured on day 12 by XTT reduction menadione based two-fold dilution assay; type: functional; conditions: ATCC 25177, 288 h; procedure, shortened: as §1
[5] = Antitubercular activity against Mycobacterium bovis BCG ATCC 35743 active stage measured on day 8 by nitrate reductase based two-fold dilution assay; type: functional, Mycobacterium bovis BCG str. ATCC 35743; conditions: Mycobacterium tuberculosis variant bovis BCG, ATCC 35743, 192 h
[6] = Antitubercular activity against Mycobacterium bovis BCG ATCC 35743 dormant stage measured on day 12 by nitrate reductase based two-fold dilution assay; type: functional, Mycobacterium bovis BCG str. ATCC 35743; conditions: Mycobacterium tuberculosis variant bovis BCG, ATCC 35743, 288 h
[7] = Cytotoxicity against human THP1 cells by MTT assay; type: toxicity, cell-based, THP-1; conditions: for GI50: THP1 cells; for GI90: thp-1
[8] = Cytotoxicity against human MCF7 cells by MTT assay; type: toxicity, cell-based; conditions: for GI50: MCF7 cells; for GI90: mcf7
[9] = Cytotoxicity against human HCT116 cells by MTT assay; type: toxicity, cell-based, HCT-116; conditions: for GI50: HCT116 cells; for GI90: hct-116
[10] = Selectivity index, ratio of GI50 for human MCF7 cells to MIC90 for Mycobacterium tuberculosis H37Ra ATCC 25177 active stage; type: toxicity, cell-based; conditions: read-out: Selectivity Index
Procedure, shortened: (§2)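 Cytotoxicity was measured on human MCF-7, HCT116 and THP-1 cells by MTT assay, with paclitaxel as reference. GI50 is the concentration inhibiting 50% of cell growth. The selectivity index is GI50 for the given cell line divided by MIC90 for the given mycobacterial strain and stage.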

[11] = Selectivity index, ratio of GI50 for human MCF7 cells to MIC90 for Mycobacterium tuberculosis H37Ra ATCC 25177 dormant stage; type: toxicity, cell-based; conditions: read-out: Selectivity Index
Procedure, shortened: (§3)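 Cytotoxicity was measured on human MCF-7, HCT116 and THP-1 cells by MTT assay, with paclitaxel as reference. The selectivity index is GI50 for the given cell line divided by MIC90 for the given mycobacterial strain and stage.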

[12] = Selectivity index, ratio of GI50 for human MCF7 cells to MIC90 for Mycobacterium bovis BCG ATCC 35743 active stage; type: toxicity, cell-based; conditions: read-out: Selectivity Index; procedure, shortened: as §2
[13] = Selectivity index, ratio of GI50 for human MCF7 cells to MIC90 for Mycobacterium bovis BCG ATCC 35743 dormant stage; type: toxicity, cell-based; conditions: read-out: Selectivity Index; procedure, shortened: as §3
[14] = Selectivity index, ratio of GI50 for human HCT116 cells to MIC90 for Mycobacterium tuberculosis H37Ra ATCC 25177 active stage; type: toxicity, cell-based, HCT-116; conditions: read-out: Selectivity Index; procedure, shortened: as §2
[15] = Selectivity index, ratio of GI50 for human HCT116 cells to MIC90 for Mycobacterium tuberculosis H37Ra ATCC 25177 dormant stage; type: toxicity, cell-based, HCT-116; conditions: read-out: Selectivity Index; procedure, shortened: as §3
[16] = Selectivity index, ratio of GI50 for human HCT116 cells to MIC90 for Mycobacterium bovis BCG ATCC 35743 active stage; type: toxicity, cell-based, HCT-116; conditions: read-out: Selectivity Index; procedure, shortened: as §2
[17] = Selectivity index, ratio of GI50 for human HCT116 cells to MIC90 for Mycobacterium bovis BCG ATCC 35743 dormant stage; type: toxicity, cell-based, HCT-116; conditions: read-out: Selectivity Index; procedure, shortened: as §3
[18] = Selectivity index, ratio of GI50 for human THP1 cells to MIC90 for Mycobacterium tuberculosis H37Ra ATCC 25177 active stage; type: toxicity, cell-based, THP-1; conditions: read-out: Selectivity Index; procedure, shortened: as §2
[19] = Selectivity index, ratio of GI50 for human THP1 cells to MIC90 for Mycobacterium tuberculosis H37Ra ATCC 25177 dormant stage; type: toxicity, cell-based, THP-1; conditions: read-out: Selectivity Index; procedure, shortened: as §3
[20] = Selectivity index, ratio of GI50 for human THP1 cells to MIC90 for Mycobacterium bovis BCG ATCC 35743 active stage; type: toxicity, cell-based, THP-1; conditions: read-out: Selectivity Index; procedure, shortened: as §2
[21] = Selectivity index, ratio of GI50 for human THP1 cells to MIC90 for Mycobacterium bovis BCG ATCC 35743 dormant stage; type: toxicity, cell-based, THP-1; conditions: read-out: Selectivity Index; procedure, shortened: as §3
Escherichia coli [22] = experiment: Growth inhibition of Escherichia coli at 30 ug/ml; type: functional; conditions: read-out: GI
Escherichia coli [23] = experiment: Growth inhibition of Escherichia coli at 10 ug/ml; type: functional; conditions: read-out: GI
Escherichia coli [24] = experiment: Growth inhibition of Escherichia coli at 3 ug/ml; type: functional; conditions: read-out: GI
Procedure, shortened: (§4)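 Screened against Gram-negative E. coli and P. aeruginosa and Gram-positive S. aureus and B. subtilis. Compound was tested at 3 µg/ml, and the read-out is percent growth inhibition.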

Pseudomonas aeruginosa [25] = experiment: Growth inhibition of Pseudomonas aeruginosa at 30 ug/ml; type: functional; conditions: read-out: GI
Pseudomonas aeruginosa [26] = experiment: Growth inhibition of Pseudomonas aeruginosa at 10 ug/ml; type: functional; conditions: read-out: GI
Pseudomonas aeruginosa [27] = experiment: Growth inhibition of Pseudomonas aeruginosa at 3 ug/ml; type: functional; conditions: read-out: GI; procedure, shortened: as §4
Staphylococcus aureus [28] = experiment: Growth inhibition of Staphylococcus aureus at 30 ug/ml; type: functional; conditions: read-out: GI
Staphylococcus aureus [29] = experiment: Growth inhibition of Staphylococcus aureus at 10 ug/ml; type: functional; conditions: read-out: GI
Staphylococcus aureus [30] = experiment: Growth inhibition of Staphylococcus aureus at 3 ug/ml; type: functional; conditions: read-out: GI; procedure, shortened: as §4
Bacillus subtilis [31] = experiment: Growth inhibition of Bacillus subtilis at 30 ug/ml; type: functional; conditions: read-out: GI
Bacillus subtilis [32] = experiment: Growth inhibition of Bacillus subtilis at 10 ug/ml; type: functional; conditions: read-out: GI
Bacillus subtilis [33] = experiment: Growth inhibition of Bacillus subtilis at 3 ug/ml; type: functional; conditions: read-out: GI; procedure, shortened: as §4

| Compound | MIC90 [1] [µg/mL] | MIC90 [2] [µg/mL] | IC50 [3] [µg/mL] | MIC90 [3] [µg/mL] | IC50 [4] [µg/mL] | MIC90 [4] [µg/mL] | IC50 [5] [µg/mL] | MIC90 [5] [µg/mL] | IC50 [6] [µg/mL] | MIC90 [6] [µg/mL] | GI50 [7] [µg/mL] | GI90 [7] [µg/mL] | GI50 [8] [µg/mL] | GI90 [8] [µg/mL] | GI50 [9] [µg/mL] | GI90 [9] [µg/mL] | selectivity ratio [10] | selectivity ratio [11] | selectivity ratio [12] | selectivity ratio [13] | also measured |
| --- | --- | --- | --- | --- | --- | --- | --- | --- | --- | --- | --- | --- | --- | --- | --- | --- | --- | --- | --- | --- | --- |
| C/C(=N\NC(N)=S)c1sc(-c2ccccc2)nc1C | 3.67 (≈ 12.6 µM) | 1.94 (≈ 6.68 µM) | 0.12 (≈ 0.413 µM) | 1.78 (≈ 6.13 µM) | 0.78 (≈ 2.69 µM) | 2.05 (≈ 7.06 µM) | 0.94 (≈ 3.24 µM) | 3.04 (≈ 10.5 µM) | 0.97 (≈ 3.34 µM) | 3.46 (≈ 11.9 µM) | 81.5 (≈ 281 µM) | > 100 | 26 (≈ 89.5 µM) | > 100 | 47.3 (≈ 163 µM) | > 100 | 15 | 13 | 9 | 8 | selectivity ratio [14]: 27; selectivity ratio [15]: 23; selectivity ratio [16]: 16; selectivity ratio [17]: 14; selectivity ratio [18]: 46; selectivity ratio [19]: 40; selectivity ratio [20]: 27; selectivity ratio [21]: 24; inhibition of growth at 30 µg/mL (Escherichia coli [22]): 79.6%; inhibition of growth at 10 µg/mL (Escherichia coli [23]): 66.7%; inhibition of growth at 3 µg/mL (Escherichia coli [24]): 50.9%; inhibition of growth at 30 µg/mL (Pseudomonas aeruginosa [25]): 79.4%; inhibition of growth at 10 µg/mL (Pseudomonas aeruginosa [26]): 65.1%; inhibition of growth at 3 µg/mL (Pseudomonas aeruginosa [27]): 47.4%; inhibition of growth at 30 µg/mL (Staphylococcus aureus [28]): 78.4%; inhibition of growth at 10 µg/mL (Staphylococcus aureus [29]): 64.5%; inhibition of growth at 3 µg/mL (Staphylococcus aureus [30]): 47.5%; inhibition of growth at 30 µg/mL (Bacillus subtilis [31]): 76.7%; inhibition of growth at 10 µg/mL (Bacillus subtilis [32]): 61.8%; inhibition of growth at 3 µg/mL (Bacillus subtilis [33]): 43.4% |
| C/C(=N\Nc1nc(-c2ccc(F)cc2)cs1)c1sc(C)nc1C | 44.3 (≈ 128 µM) | 57 (≈ 165 µM) | 2.67 (≈ 7.71 µM) | 25.3 (≈ 72.9 µM) | 2.04 (≈ 5.89 µM) | 53.8 (≈ 155 µM) | 6 (≈ 17.3 µM) | 9.29 (≈ 26.8 µM) | 6.04 (≈ 17.4 µM) | 10.4 (≈ 30.1 µM) | > 100 | > 100 | > 100 | > 100 | > 100 | > 100 | 4 | 2 | 11 | 10 | selectivity ratio [14]: 4; selectivity ratio [15]: 2; selectivity ratio [16]: 11; selectivity ratio [17]: 10; selectivity ratio [18]: 4; selectivity ratio [19]: 2; selectivity ratio [20]: 11; selectivity ratio [21]: 10; inhibition of growth at 30 µg/mL (Escherichia coli [22]): 84.3%; inhibition of growth at 10 µg/mL (Escherichia coli [23]): 77.3%; inhibition of growth at 3 µg/mL (Escherichia coli [24]): 64%; inhibition of growth at 30 µg/mL (Pseudomonas aeruginosa [25]): 81.7%; inhibition of growth at 10 µg/mL (Pseudomonas aeruginosa [26]): 76.8%; inhibition of growth at 3 µg/mL (Pseudomonas aeruginosa [27]): 62%; inhibition of growth at 30 µg/mL (Staphylococcus aureus [28]): 83.5%; inhibition of growth at 10 µg/mL (Staphylococcus aureus [29]): 75.9%; inhibition of growth at 3 µg/mL (Staphylococcus aureus [30]): 61.6%; inhibition of growth at 30 µg/mL (Bacillus subtilis [31]): 82.2%; inhibition of growth at 10 µg/mL (Bacillus subtilis [32]): 74.1%; inhibition of growth at 3 µg/mL (Bacillus subtilis [33]): 58.6% |
| C/C(=N\NC(N)=S)c1sc(C)nc1C | > 100 | > 100 | 0.21 (≈ 0.92 µM) | > 100 | 0.19 (≈ 0.832 µM) | 30.5 (≈ 134 µM) | 4.42 (≈ 19.4 µM) | > 100 | 5.09 (≈ 22.3 µM) | > 100 | > 100 | > 100 | > 100 | > 100 | > 100 | > 100 | 1 | 3 | 1 | 1 | selectivity ratio [14]: 1; selectivity ratio [15]: 3; selectivity ratio [16]: 1; selectivity ratio [17]: 1; selectivity ratio [18]: 1; selectivity ratio [19]: 3; selectivity ratio [20]: 1; selectivity ratio [21]: 1; inhibition of growth at 30 µg/mL (Escherichia coli [22]): 85%; inhibition of growth at 10 µg/mL (Escherichia coli [23]): 76.8%; inhibition of growth at 3 µg/mL (Escherichia coli [24]): 66.4%; inhibition of growth at 30 µg/mL (Pseudomonas aeruginosa [25]): 85.4%; inhibition of growth at 10 µg/mL (Pseudomonas aeruginosa [26]): 76.3%; inhibition of growth at 3 µg/mL (Pseudomonas aeruginosa [27]): 64.7%; inhibition of growth at 30 µg/mL (Staphylococcus aureus [28]): 84.2%; inhibition of growth at 10 µg/mL (Staphylococcus aureus [29]): 75.4%; inhibition of growth at 3 µg/mL (Staphylococcus aureus [30]): 64.2%; inhibition of growth at 30 µg/mL (Bacillus subtilis [31]): 82.9%; inhibition of growth at 10 µg/mL (Bacillus subtilis [32]): 73.5%; inhibition of growth at 3 µg/mL (Bacillus subtilis [33]): 61.5% |

From ChEMBL document CHEMBL3872252, “New bithiazolyl hydrazones: Novel synthesis, characterization and antitubercular evaluation” (Bioorg Med Chem Lett, 2017)
